Test results reported in ChEMBL document CHEMBL4219029, “Impact of Target Warhead and Linkage Vector on Inducing Protein Degradation: Comparison of Bromodomain and Extra-Terminal (BET) Degraders Derived from Triazolodiazepine (JQ1) and Tetrahydroquinoline (I-BET726) BET Inhibitor Scaffolds” (J Med Chem, 2018).
Active and inactive are the calls of the source. The rule behind the calls is not given here.

Tests used:
HL-60 = assay: Antiproliferative activity against human HL60 cells after 48 hrs by CellTiter-Glo luminescent cell viability assay; format: functional, cell-based; conditions: HL-60, 48 h
In short: (§1)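 Cells in RPMI with 10% FBS, L-glutamine, penicillin and streptomycin at 37 °C, 5% CO2. Seeded at 3 × 10^5 per mL and exposed to a range of compound concentrations or 0.05% DMSO for 48 h. Viability read by CellTiter-Glo luminescence. EC50 from curve fitting; errors reflect fit quality.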

MV4-11 = assay: Antiproliferative activity against human MV4-11 cells after 48 hrs by CellTiter-Glo luminescent cell viability assay; format: functional, cell-based; conditions: MV4-11, 48 h; in short: as §1
[1] = target: von Hippel-Lindau disease tumor suppressor/Bromodomain-containing protein 4/Elongin-B/Elongin-C (Homo sapiens, UniProt O60885+P40337+Q15369+Q15370); assay: (§2) Induction of interaction of N-terminal His6-tagged recombinant human VHL (54 to 213 residues)/elongin C (17 to 112 residues)/elongin B (1 to 104 residues) co-expressed in Escherichia coli BL21 (DE3) with recombinant human Brd4 BD2 assessed as VCB/BRD4/compound ternary complex formation by isothermal titration calorimetry-based assay
[2] = target: T1, von Hippel-Lindau disease tumor suppressor/Bromodomain-containing protein 4 (Homo sapiens, UniProt O60885+P40337); assay: Proteolysis targeting chimera activity in human HeLa cells assessed as induction of VCB-mediated delivery of BRD4 long isoform for protein degradation by proteasome by measuring drug level causing 50% cellular protein depletion incubated for 24 hrs by Western blotting method; format: cell-based
[3] = target: T1, von Hippel-Lindau disease tumor suppressor/Bromodomain-containing protein 4; assay: Proteolysis targeting chimera activity in human HeLa cells assessed as induction of VCB-mediated delivery of BRD4 short isoform for protein degradation by proteasome by measuring drug level causing 50% cellular protein depletion incubated for 24 hrs by Western blotting method; format: cell-based
[4] = target: T2, von Hippel-Lindau disease tumor suppressor/Bromodomain-containing protein 3/Elongin-B/Elongin-C (Homo sapiens, UniProt Q15059+P40337+Q15370+Q15369); assay: Proteolysis targeting chimera activity in human HeLa cells assessed as induction of VCB-mediated delivery of BRD3 for protein degradation by proteasome by measuring drug level causing 50% cellular protein depletion incubated for 24 hrs by Western blotting method; format: cell-based
[5] = target: Von Hippel-Lindau disease tumor suppressor/Elongin B/Elongin C (Homo sapiens, UniProt P40337); assay: Binding affinity to N-terminal His6-tagged recombinant human VHL (54 to 213 residues)/elongin C (17 to 112 residues)/elongin B (1 to 104 residues) expressed in Escherichia coli BL21 (DE3) assessed as compound binary complex formation by isothermal titration calorimetry-based assay
[6] = target: Bromodomain-containing protein 4 (Homo sapiens, UniProt O60885); assay: Binding affinity to N-terminal His6-tagged recombinant human Brd4 BD2 expressed in Escherichia coli BL21 (DE3) assessed as compound binary complex formation by isothermal titration calorimetry-based assay
In short: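 ITC at 25 °C, stirred, in 20 mM Bis-Tris propane, 150 mM NaCl, 1 mM TCEP, pH 7.4, with 0.2% or 3% DMSO depending on scaffold. Bromodomain titrated into PROTAC (20 μM in cell, halved for poorly soluble compounds) over 19 injections. Single-binding-site fit gave n, Kd and ΔH.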

[7] = target: T3, von Hippel-Lindau disease tumor suppressor/Bromodomain-containing protein 2/Elongin-B/Elongin-C (Homo sapiens) (UniProt P25440+P40337+Q15370+Q15369); assay: Proteolysis targeting chimera activity in human HeLa cells assessed as induction of VCB-mediated delivery of BRD2 for protein degradation by proteasome at 1 to 10 uM incubated for 6 hrs by Western blotting method; format: cell-based
In short: (§3)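 HeLa cells seeded at 3 × 10^5 per well and treated the next day for 6 h. RIPA lysates (protease inhibitors, Benzonase, 0.5 mM MgCl2) immunoblotted. Band intensities normalized to β-actin and expressed relative to DMSO vehicle.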

[8] = target: T2, von Hippel-Lindau disease tumor suppressor/Bromodomain-containing protein 3/Elongin-B/Elongin-C; assay: Proteolysis targeting chimera activity in human HeLa cells assessed as induction of VCB-mediated delivery of BRD3 for protein degradation by proteasome at 1 to 10 uM incubated for 24 hrs by Western blotting method; format: cell-based
In short: (§4)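 HeLa cells seeded at 3 × 10^5 per well and treated the next day for 24 h. Lysed in RIPA buffer with protease inhibitors, Benzonase and 0.5 mM MgCl2, then immunoblotted. Bands normalized to β-actin and quantified against DMSO control. Dmax is the largest depletion across concentrations. Two biological replicates.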

[9] = target: T1, von Hippel-Lindau disease tumor suppressor/Bromodomain-containing protein 4; assay: Proteolysis targeting chimera activity in human HeLa cells assessed as induction of VCB-mediated delivery of BRD4 short isoform for protein degradation by proteasome at 1 to 10 uM incubated for 24 hrs by Western blotting method; format: cell-based; in short: as §4
[10] = target: von Hippel-Lindau disease tumor suppressor/Bromodomain-containing protein 2/Elongin-B/Elongin-C (Homo sapiens, UniProt P25440+P40337+Q15369+Q15370); assay: as §2, with “Brd2 BD1” for “Brd4 BD2”, “VCB/BRD2/compound” for “VCB/BRD4/compound”
[11] = target: T3, von Hippel-Lindau disease tumor suppressor/Bromodomain-containing protein 2/Elongin-B/Elongin-C (Homo sapiens); assay: Proteolysis targeting chimera activity in human HeLa cells assessed as induction of VCB-mediated delivery of BRD2 for protein degradation by proteasome at 1 to 10 uM incubated for 24 hrs by Western blotting method; format: cell-based; in short: as §4
[12] = target: T1, von Hippel-Lindau disease tumor suppressor/Bromodomain-containing protein 4; assay: Proteolysis targeting chimera activity in human HeLa cells assessed as induction of VCB-mediated delivery of BRD4 long isoform for protein degradation by proteasome at 1 to 10 uM incubated for 24 hrs by Western blotting method; format: cell-based; in short: as §4
[13] = target: T1, von Hippel-Lindau disease tumor suppressor/Bromodomain-containing protein 4; assay: Proteolysis targeting chimera activity in human HeLa cells assessed as induction of VCB-mediated delivery of BRD4 short isoform for protein degradation by proteasome at 1 to 10 uM incubated for 6 hrs by Western blotting method; format: cell-based; in short: as §3
[14] = target: T2, von Hippel-Lindau disease tumor suppressor/Bromodomain-containing protein 3/Elongin-B/Elongin-C; assay: Proteolysis targeting chimera activity in human HeLa cells assessed as induction of VCB-mediated delivery of BRD3 for protein degradation by proteasome at 1 to 10 uM incubated for 6 hrs by Western blotting method; format: cell-based; in short: as §3
[15] = target: T1, von Hippel-Lindau disease tumor suppressor/Bromodomain-containing protein 4; assay: Proteolysis targeting chimera activity in human HeLa cells assessed as induction of VCB-mediated delivery of BRD4 long isoform for protein degradation by proteasome at 1 to 10 uM incubated for 6 hrs by Western blotting method; format: cell-based; in short: as §3

SMILES: CC(=O)N1c2ccc(-c3ccc(C(=O)O)cc3)cc2[C@H](Nc2ccc(Cl)cc2)C[C@@H]1C
- Emax (HL-60): 82.4%
- Emax (MV4-11): 73.3%

SMILES: CC(=O)N1c2ccc(-c3ccc(C(=O)NCCOCCOCC(=O)N[C@H](C(=O)N4C[C@H](O)C[C@H]4C(=O)NCc4ccc(-c5scnc5C)cc4)C(C)(C)C)cc3)cc2[C@H](Nc2ccc(Cl)cc2)C[C@@H]1C
- Kd [1]: 0.781 µM
- pDC50 [2]: 6.7
- pDC50 [3]: 6.9
- EC50 (HL-60): 0.676 µM
- Emax (HL-60): 96.6%
- pDC50 [4]: 6.8
- EC50 (MV4-11): 0.575 µM
- Emax (MV4-11): 88.1%
- Kd [5]: 0.116 µM
- Kd [6]: 0.003 µM

SMILES: Cc1ncsc1-c1ccc(CNC(=O)[C@@H]2C[C@@H](O)CN2C(=O)[C@@H](NC(=O)COCCOCCOCCOCCNC(=O)C[C@@H]2N=C(c3ccc(Cl)cc3)c3c(sc(C)c3C)-n3c(C)nnc32)C(C)(C)C)cc1
- Kd [1]: 0.015 µM
- pDC50 [3]: 8.4
- EC50 (HL-60): 1.26 µM
- Emax (HL-60): 91.7%
- Emax (MV4-11): 95.2%
- Kd [6]: 0.027 µM

SMILES: CC(=O)N1c2ccc(-c3ccc(C(=O)NCCOCCOCCOCCOCC(=O)N[C@H](C(=O)N4C[C@H](O)C[C@H]4C(=O)NCc4ccc(-c5scnc5C)cc4)C(C)(C)C)cc3)cc2[C@H](Nc2ccc(Cl)cc2)C[C@@H]1C
- Activity [7]: inactive
- Kd [1]: 0.183 µM
- Activity [8]: inactive
- Activity [9]: inactive
- Kd [10]: 0.33 µM
- Activity [2]: Dose-dependent effect
- pDC50 [2]: 7.5
- Activity [11]: inactive
- Activity [12]: inactive
- Activity [13]: inactive
- Activity [3]: Dose-dependent effect
- pDC50 [3]: 8.1
- EC50 (HL-60): 0.427 µM
- Emax (HL-60): 98.3%
- Activity [14]: inactive
- Activity [4]: Dose-dependent effect
- pDC50 [4]: 7.7
- EC50 (MV4-11): 0.0832 µM
- Emax (MV4-11): 96.4%
- Kd [5]: 0.109 µM
- Kd [6]: 0.008 µM
- Activity [15]: inactive

SMILES: Cc1sc2c(c1C)C(c1ccc(Cl)cc1)=N[C@@H](CC(=O)Nc1ccc(OCCOCCOCCOCCNc3cccc4c3C(=O)N(C3CCC(=O)NC3=O)C4=O)cc1)c1nnc(C)n1-2 (stereo not given in full)
- Emax (HL-60): 88%

SMILES: Cc1ncsc1-c1ccc(CNC(=O)[C@@H]2C[C@@H](O)CN2C(=O)[C@@H](NC(=O)COCCOCCOCCNC(=O)C[C@@H]2N=C(c3ccc(Cl)cc3)c3c(sc(C)c3C)-n3c(C)nnc32)C(C)(C)C)cc1
- EC50 (HL-60): 0.219 µM
- Emax (HL-60): 92%
- EC50 (MV4-11): 0.0269 µM

SMILES: Cc1ncsc1-c1ccc(CNC(=O)[C@@H]2C[C@@H](O)CN2C(=O)[C@@H](NC(=O)COCCOCCNC(=O)C[C@@H]2N=C(c3ccc(Cl)cc3)c3c(sc(C)c3C)-n3c(C)nnc32)C(C)(C)C)cc1
- Kd [1]: 0.026 µM
- EC50 (HL-60): 1.45 µM
- Emax (HL-60): 91.4%
- EC50 (MV4-11): 0.178 µM
- Emax (MV4-11): 91.4%
- Kd [6]: 0.017 µM
